Reference: ChEMBL document CHEMBL5357049, “Discovery of new dibenzodiazepine derivatives as antibacterials against intracellular bacteria” (RSC Med Chem, 2024)
The source made the active and inactive calls. The rule behind the calls is not given here.

Tests used:
[1] = tested on: Salmonella typhimurium; experiment: Antibacterial activity against Salmonella typhimurium ATCC14028 infected in mouse RAW264.7 cells assessed as reduction in intracellular bacterial growth incubated for 24 hrs in presence of gentamicin by CMFDA and DAPI staining based high-content screening method; format: functional, organism-based, Salmonella enterica subsp. enterica serovar Typhimurium; settings: Salmonella enterica, ATCC14028, RAW264.7, 24 h
Outline: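 RAW264.7 seeded at 10^4 cells/well for 20 h, then infected at MOI 50 with RFP-expressing ATCC14028 (subcultured 2 h, OD600 0.6 ≈ 1.5×10^8 CFU/mL). After 1 h infection: 100 µg/mL gentamicin 1 h, then compound with 20 µg/mL gentamicin for 24 h. Stained with 2.5 µM CMFDA, fixed in 3.7% formaldehyde, DAPI nuclei; nuclei and intracellular bacteria counted by imaging, 10× objective.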

[2] = Selectivity ratio of CC50 for cytotoxicity against mouse RAW264.7 cells to EC50 for antibacterial activity against Salmonella typhimurium ATCC14028 infected in mouse RAW264.7 cells; format: toxicity, cell-based; settings: read-out: Ratio CC50/EC50
[3] = Cytotoxicity against mouse RAW264.7 cells assessed as reduction in cell viability incubated for 24 hrs by MTT assay; format: toxicity, cell-based
Outline: (§1)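 Cells seeded at 10^5 cells/mL, grown 20 h at 37°C, 5% CO2, then exposed to compound for 24 h. Medium replaced with 0.5 mg/mL MTT for 1 h, formazan dissolved in DMSO, absorbance read at 570 nm; CC50 calculated. HT-29 and HCT-116 kept in McCoy's 5A with 10% FBS, THP-1 in RPMI 1640 with 10% FBS, others in DMEM with 10% FBS.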

[4] = tested on: Salmonella typhimurium; experiment: Antibacterial activity against Salmonella typhimurium ATCC14028 infected in human HT-29 cells assessed as reduction in intracellular bacterial growth incubated for 24 hrs in presence of gentamicin by CFU assay; format: functional, organism-based, Salmonella enterica subsp. enterica serovar Typhimurium; settings: Salmonella enterica, ATCC14028, HT-29, 24 h
Outline: (§2)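 Host cells: HCT-116 and HT-29 in McCoy's 5A + 10% FBS; INT-407 and J774.1 in DMEM + 10% FBS. Bacteria were LB-grown, subcultured 2 h, and set to OD600 0.6. After 1 h infection, cells got 100 µg/mL gentamicin for 1 h, then compound for 24 h with 20 µg/mL gentamicin. Lysis was 0.1% Triton X-100, then plating and overnight colony counts; EC50 calculated.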

[5] = tested on: THP-1; experiment: Cytotoxicity against macrophage-like human THP-1 cells assessed as reduction in cell viability incubated for 24 hrs in presence of gentamicin by MTT assay; format: functional
Outline: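 THP-1 differentiated to macrophages with 100 ng/mL PMA for 72 h, then seeded at 10^5 cells/mL and grown 20 h. Compound added for 24 h; 0.5 mg/mL MTT for 1 h, formazan dissolved in DMSO, absorbance at 570 nm; CC50 calculated.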

[6] = Cytotoxicity against human Intestine 407 cells assessed as reduction in cell viability incubated for 24 hrs in presence of gentamicin by MTT assay; format: functional; outline: as §1
[7] = biological target: D(2) dopamine receptor (Homo sapiens) (UniProt P14416); experiment: Displacement of [3H]-labelled spiperone human recombinant D2 receptor expressed in CHO cells at 0.1 to 1 uM incubated for 2 hrs; format: cell-based; settings: dose 0.1-1 µM
Chain of D(2) dopamine receptor (Homo sapiens) (P14416 whole entry): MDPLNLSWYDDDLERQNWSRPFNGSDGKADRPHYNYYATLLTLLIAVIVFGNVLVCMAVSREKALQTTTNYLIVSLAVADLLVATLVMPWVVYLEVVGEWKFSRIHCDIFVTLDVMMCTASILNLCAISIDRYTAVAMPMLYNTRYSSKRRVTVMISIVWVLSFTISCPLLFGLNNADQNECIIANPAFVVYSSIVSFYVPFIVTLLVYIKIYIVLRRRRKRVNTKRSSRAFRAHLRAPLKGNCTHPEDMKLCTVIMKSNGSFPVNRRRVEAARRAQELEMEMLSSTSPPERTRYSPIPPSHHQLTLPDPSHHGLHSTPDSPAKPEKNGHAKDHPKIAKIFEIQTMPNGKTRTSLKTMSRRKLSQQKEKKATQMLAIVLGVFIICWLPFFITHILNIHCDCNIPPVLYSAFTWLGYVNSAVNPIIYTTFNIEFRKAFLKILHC
Outline: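 Contract radioligand binding: 20 µg human recombinant D2R from CHO cells incubated with [3H]spiperone, then compound added; pH 7.4 Tris-HCl, 2 h at 25°C.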

[8] = tested on: RAW264.7; experiment: Cytotoxicity against mouse RAW264.7 cells assessed as reduction in cell viability at 60 uM incubated for 24 hrs by MTT assay; format: toxicity, cell-based; settings: raw264.7, 24 h
[9] = tested on: Salmonella typhimurium; experiment: Antibacterial activity against Salmonella typhimurium CGC18 infected in mouse RAW264.7 cells assessed as reduction in intracellular bacterial growth incubated for 24 hrs in presence of gentamicin by CFU assay; settings: Salmonella enterica, CGC18, RAW264.7, 24 h
[10] = tested on: Salmonella typhimurium; experiment: Antibacterial activity against Salmonella typhimurium ATCC14028 assessed as reduction in bacterial growth upto 64 uM incubated for 24 hrs by SpectraMax microplate reader analysis; format: functional, organism-based; settings: Salmonella enterica subsp. enterica serovar Typhimurium
Outline: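 Overnight LB culture inoculated at 5×10^5 CFU/mL final into CAMHB or into DMEM with 10% FBS. Exposed to a range of concentrations at 37°C; growth followed by absorbance at 600 nm at set times over 24 h.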

[11] = tested on: Yersinia enterocolitica; experiment: Antibacterial activity against Yersinia enterocolitica infected in mouse RAW264.7 cells assessed as reduction in intracellular bacterial growth incubated for 24 hrs in presence of gentamicin by CFU assay; format: functional, organism-based; settings: RAW264.7, 24 h
Outline: (§3)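 Clinical isolate grown overnight (16-18 h) in BHI at 37°C with shaking, subcultured 1:100 for 2 h, pelleted, resuspended in PBS to OD600 0.6. RAW264.7 infected for 1 h, then 100 µg/mL gentamicin 1 h, then compound in medium with 20 µg/mL gentamicin for 24 h. Cells lysed in 0.1% Triton X-100, lysates serially diluted and plated, colonies counted after overnight growth; EC50 calculated.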

[12] = tested on: Salmonella typhimurium; experiment: Antibacterial activity against Salmonella typhimurium ATCC14028 infected in monocytic human THP-1 cells assessed as reduction in intracellular bacterial growth incubated for 24 hrs in presence of gentamicin by CFU assay; format: functional, organism-based, Salmonella enterica subsp. enterica serovar Typhimurium; settings: Salmonella enterica, ATCC14028, THP-1, 24 h
Outline: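 Undifferentiated THP-1 cells in RPMI 1640 + 10% FBS. Cells were infected 1 h with LB-grown bacteria at OD600 0.6, given 100 µg/mL gentamicin for 1 h, then compound for 24 h with 20 µg/mL gentamicin.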

[13] = tested on: Salmonella typhimurium; experiment: Antibacterial activity against Salmonella typhimurium ATCC14028 infected in human HCT-116 cells assessed as reduction in intracellular bacterial growth incubated for 24 hrs in presence of gentamicin by CFU assay; format: functional, organism-based, Salmonella enterica subsp. enterica serovar Typhimurium; settings: Salmonella enterica, ATCC14028, HCT-116, 24 h; outline: as §2
[14] = tested on: Salmonella typhimurium; experiment: Antibacterial activity against Salmonella typhimurium ATCC14028 infected in mouse J774.1 cells assessed as reduction in intracellular bacterial growth incubated for 24 hrs in presence of gentamicin by CFU assay; format: functional, organism-based, Salmonella enterica subsp. enterica serovar Typhimurium; settings: Salmonella enterica, ATCC14028, J774.1, 24 h; outline: as §2
[15] = tested on: Salmonella typhimurium; experiment: Antibacterial activity against Salmonella typhimurium ATCC14028 infected in human Intestine 407 cells assessed as reduction in intracellular bacterial growth incubated for 24 hrs in presence of gentamicin by CFU assay; format: functional, organism-based, Salmonella enterica subsp. enterica serovar Typhimurium; settings: Salmonella enterica, ATCC14028, Intestine 407, 24 h; outline: as §2
[16] = Cytotoxicity against mouse RAW264.7 cells assessed as reduction in cell viability incubated for 24 hrs by CMFDA and DAPI staining based high-content screening method; format: toxicity
[17] = tested on: Salmonella Typhi; experiment: Antibacterial activity against Salmonella Typhi Ty2 infected in mouse RAW264.7 cells assessed as reduction in intracellular bacterial growth incubated for 24 hrs in presence of gentamicin by CFU assay; settings: Salmonella enterica, Ty2, RAW264.7, 24 h
[18] = tested on: Salmonella typhimurium; experiment: Antibacterial activity against Salmonella typhimurium ATCC14028 infected in macrophage-like human THP-1 cells assessed as reduction in intracellular bacterial growth incubated for 24 hrs in presence of gentamicin by CFU assay; format: functional, organism-based, Salmonella enterica subsp. enterica serovar Typhimurium; settings: Salmonella enterica, ATCC14028, THP-1, 24 h
Outline: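 THP-1 cells in RPMI 1640 + 10% FBS, differentiated with 100 ng/mL PMA for 72 h. Cells were infected 1 h with LB-grown bacteria adjusted to OD600 0.6, given 100 µg/mL gentamicin for 1 h, then compound for 24 h in 20 µg/mL gentamicin.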

[19] = tested on: HT-29; experiment: Cytotoxicity against human HT-29 cells assessed as reduction in cell viability incubated for 24 hrs in presence of gentamicin by MTT assay; format: functional; outline: as §1
[20] = tested on: Salmonella typhimurium; experiment: Antibacterial activity against Salmonella typhimurium ATCC14028 infected in mouse RAW264.7 cells assessed as reduction in intracellular bacterial growth incubated for 24 hrs in presence of gentamicin by CFU assay; format: functional, organism-based, Salmonella enterica subsp. enterica serovar Typhimurium; settings: Salmonella enterica, ATCC14028, RAW264.7, 24 h
Outline: (§4)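 RAW264.7 cells in DMEM + 10% FBS, seeded at 3×10^5 per well for 20 h. Bacteria were grown in LB for 16–18 h, subcultured 1:100 for 2 h, and brought to OD600 0.6 in PBS. After 1 h infection, cells got 100 µg/mL gentamicin for 1 h, then compound for 24 h with 20 µg/mL gentamicin.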

[21] = tested on: THP-1; experiment: Cytotoxicity against monocytic human THP-1 cells assessed as reduction in cell viability incubated for 24 hrs in presence of gentamicin by MTT assay; format: functional; outline: as §1
[22] = tested on: Listeria monocytogenes; experiment: Antibacterial activity against Listeria monocytogenes infected in mouse RAW264.7 cells assessed as reduction in intracellular bacterial growth incubated for 24 hrs in presence of gentamicin by CFU assay; format: functional, organism-based; settings: RAW264.7, 24 h; outline: as §3
[23] = tested on: Salmonella typhimurium; experiment: Antibacterial activity against ACSSuT-resistant Salmonella typhimurium NL10 infected in mouse RAW264.7 cells assessed as reduction in intracellular bacterial growth incubated for 24 hrs in presence of gentamicin by CFU assay; format: functional, organism-based, Salmonella enterica subsp. enterica serovar Typhimurium; settings: Salmonella enterica, NL10, RAW264.7, 24 h; outline: as §4
[24] = tested on: HCT-116; experiment: Cytotoxicity against human HCT-116 cells assessed as reduction in cell viability incubated for 24 hrs in presence of gentamicin by MTT assay; format: functional; outline: as §1
[25] = tested on: J774.1; experiment: Cytotoxicity against mouse J774.1 cells assessed as reduction in cell viability incubated for 24 hrs in presence of gentamicin by MTT assay; format: functional; outline: as §1

Cc1cc2c(s1)Nc1ccccc1N=C2NCCN1CCCCC1
EC50 [1]: 2.36 µM
selectivity ratio [2]: 16.5
CC50 at 24 h [3]: 38.9 µM

Clc1ccc2c(c1)C(NCCCN1CCCC1)=Nc1cccnc1N2
EC50 [1]: 4.24 µM
selectivity ratio [2]: 23.8
CC50 at 24 h [3]: 101 µM

Clc1ccc2c(c1)C(NCCN1CCCCC1)=Nc1cccnc1N2
EC50 [1]: 5.67 µM
selectivity ratio [2]: 10.9
CC50 at 24 h [3]: 61.9 µM

Cc1cc2c(s1)Nc1ccccc1N=C2N1CCN(C)CC1 [OLANZAPINE]
EC50 [1]: 5.4 µM
selectivity ratio [2]: 36.7
CC50 at 24 h [3]: 198 µM

c1ccc2c(c1)N=C(NCCN1CCCCC1)c1ccccc1N2
EC50 [1]: 3.7 µM
selectivity ratio [2]: 29.8
CC50 at 24 h [3]: 110 µM

Clc1ccc2c(c1)C(NCCN1CCNCC1)=Nc1ccccc1O2
EC50 [1]: 0.3 µM
selectivity ratio [2]: 75
CC50 at 24 h [3]: 22.5 µM

c1ccc2c(c1)N=C(NCCN1CCNCC1)c1ccccc1N2
EC50 [1]: > 30 µM
CC50 at 24 h [3]: 128 µM

Cc1cc2c(s1)Nc1ccccc1N=C2NCCCN1CCCC1
EC50 [1]: 1.14 µM
selectivity ratio [2]: 67.3
CC50 at 24 h [3]: 76.8 µM

Cc1cc2c(s1)Nc1ccccc1N=C2NCCN(C)C
EC50 [1]: 1.48 µM
selectivity ratio [2]: 85.3
CC50 at 24 h [3]: 126 µM

Clc1ccc2c(c1)C(NCCN1CCNCC1)=Nc1cccnc1N2
EC50 [1]: 8.82 µM
selectivity ratio [2]: 13.9
CC50 at 24 h [3]: 123 µM

O=C(O)c1cn(C2CC2)c2cc(N3CCNCC3)c(F)cc2c1=O [CIPROFLOXACIN]
EC50 [1]: 0.06 µM

Cc1cc2c(s1)Nc1ccccc1N=C2NCCN1CCNCC1
EC50 [1]: 4.17 µM
selectivity ratio [2]: 24.6
CC50 at 24 h [3]: 103 µM

CN(C)CCNC1=Nc2cccnc2Nc2ccc(Cl)cc21
EC50 [1]: 6.09 µM
selectivity ratio [2]: 26.1
CC50 at 24 h [3]: 159 µM

c1ccc2c(c1)N=C(NCCCN1CCCC1)c1ccccc1N2
EC50 [4]: 5.97 µM
CC50 [5]: 134 µM
CC50 [6]: > 180 µM
Activity [7]: inactive
Activity [8]: Non-Toxic
EC50 [9]: 1.27 µM
Activity [10]: inactive
EC50 [11]: 0.93 µM
EC50 [12]: 1.02 µM
EC50 [13]: 2.85 µM
EC50 [14]: 0.42 µM
EC50 [15]: 2.49 µM
CC50 at 24 h [16]: 92.5 µM
EC50 [1]: 0.4 µM
EC50 [17]: 0.55 µM
selectivity ratio [2]: 272
EC50 [18]: 0.52 µM
CC50 [19]: > 180 µM
EC50 [20]: 0.38 µM
CC50 [21]: 153 µM
EC50 [22]: 0.6 µM
EC50 [23]: 2.28 µM
CC50 [24]: > 180 µM
CC50 at 24 h [3]: 109 µM
CC50 [25]: 86.8 µM

CN(C)CCNC1=Nc2ccccc2Nc2ccccc21
EC50 [1]: 15.2 µM
selectivity ratio [2]: 19.7
CC50 at 24 h [3]: 299 µM

CN1CCN(C2=Nc3ccccc3Oc3ccc(Cl)cc32)CC1 [LOXAPINE]
EC50 [1]: 5.77 µM
selectivity ratio [2]: 19.1
CC50 at 24 h [3]: 110 µM
